From the array DNA melting data of Ke et al. (doi:10.1101/2024.01.08.574731)

What was measured:
[1] = folding enthalpy; higher = less favourable; fluorescence melt of hairpins on a sequencing array, two-state fit; settings: sodium 0.088 M
Summary of the method: (§1)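 Bootstrapped two-state fits yielded melting temperature and folding enthalpy for library hairpins. Cy3 fluorescence, with annealed Cy3 and quencher oligos, was imaged on a sequenced MiSeq flow cell in 50 mM Na-HEPES pH 8.0, 25 mM NaCl in 2.5 °C steps up to 60 °C, and normalised to pre-quench Cy3 and to control constructs. Four replicates were combined by inverse variance, and fitted temperatures were raised by 9.35 °C to match UV melts.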

[2] = melting temperature; fluorescence melt of hairpins on a sequencing array, two-state fit, raised by 9.35 °C to match UV melts; settings: sodium 0.088 M
Summary of the method: as §1

Sequence | folding enthalpy [1] [kcal/mol] | Tm [2] [°C]
GATCAGTCACCTGATC ((((((....)))))) | -36.4 | 49.6
GATCAGTCGACTGATC ((((((....)))))) | -53.5 | 55.5
GATCAGTCTCCTGATC ((((((....)))))) | -39.1 | 49.4
GATCAGTGAGCTGATC ((((((....)))))) | -36.1 | 56.2
GATCAGTGCACTGATC ((((((....)))))) | -58.7 | 56.3
GATCAGTGCTCTGATC ((((((....)))))) | -26.4 | 52.1
GATCAGTGGGCTGATC ((((((....)))))) | -48.6 | 54.4
GATCAGTGTACTGATC ((((((....)))))) | -33.1 | 59.1
GATCAGTTAACTGATC ((((((....)))))) | -40.5 | 54.4
GATCAGTTAGCTGATC ((((((....)))))) | -40.2 | 53.1
GATCAGTTTACTGATC ((((((....)))))) | -49.2 | 59.6
GATCAGTTTCTGATC ((((((...)))))) | -43.7 | 50.8
GATCATAAAAATGATC ((((((....)))))) | -27.4 | 36.8
GATCATAACGATGATC ((((((....)))))) | -31.5 | 45.9
GATCATAATAATGATC ((((((....)))))) | -35.4 | 45.4
GATCATAATTATGATC ((((((....)))))) | -42 | 47.8
GATCATACAGATGATC ((((((....)))))) | -35.8 | 44.4
GATCATACCAATGATC ((((((....)))))) | -39.4 | 48.4
GATCATACCCATGATC ((((((....)))))) | -38.6 | 46.5
GATCATACTTATGATC ((((((....)))))) | -37 | 48.5
GATCATAGGAATGATC ((((((....)))))) | -26 | 44.3
GATCATATCAATGATC ((((((....)))))) | -27.9 | 48.3
GATCATATCATGATC ((((((...)))))) | -37.2 | 50.4
GATCATATCGATGATC ((((((....)))))) | -34.3 | 47.4

Sequence | folding enthalpy [1] [kcal/mol] | Tm [2] [°C]
GATCATATCTATGATC ((((((....)))))) | -41.6 | 48.5
GATCATATGAATGATC ((((((....)))))) | -31.7 | 45.7
GATCATCAAATGATC ((((((...)))))) | -25.1 | 41.1
GATCATCAAGATGATC ((((((....)))))) | -40.4 | 49.8
GATCATCACTATGATC ((((((....)))))) | -31.3 | 48.6
GATCATCATAATGATC ((((((....)))))) | -36.3 | 47.1
GATCATCATTATGATC ((((((....)))))) | -34.6 | 46.8
GATCATCCATATGATC ((((((....)))))) | -34.9 | 47
GATCATCCCAATGATC ((((((....)))))) | -36.2 | 48.2
GATCATCCGATGATC ((((((...)))))) | -33.3 | 46.8
GATCATCCGTATGATC ((((((....)))))) | -38.9 | 47.8
GATCATCCTGATGATC ((((((....)))))) | -41.7 | 54.5
GATCATCGAATGATC ((((((...)))))) | -25.6 | 43.6
GATCATCGAGATGATC ((((((....)))))) | -45.2 | 54.2
GATCATCGGCATGATC ((((((....)))))) | -32 | 44.7
GATCATCTACATGATC ((((((....)))))) | -38.5 | 46.2
GATCATCTCTATGATC ((((((....)))))) | -38.9 | 47.1
GATCATCTGATGATC ((((((...)))))) | -37.5 | 46.3
GATCATGAATATGATC ((((((....)))))) | -46.8 | 54.5
GATCATGATCATGATC ((((((....)))))) | -52.3 | 51.4
GATCATGATGATGATC ((((((....)))))) | -32.3 | 47.5
GATCATGCAATGATC ((((((...)))))) | -46 | 59.2
GATCATGCATATGATC ((((((....)))))) | -55.8 | 55.4
GATCATGCCCATGATC ((((((....)))))) | -43 | 53.5

Sequence | folding enthalpy [1] [kcal/mol] | Tm [2] [°C]
GATCATGCGAAAGCAATC (((..(((....)))))) | -9.85 | 22.5
GATCATGCGCATGATC ((((((....)))))) | -57.1 | 57.2
GATCATGCTAATGATC ((((((....)))))) | -42.7 | 57.2
GATCATGCTATGATC ((((((...)))))) | -27.9 | 49.9
GATCATGGCTATGATC ((((((....)))))) | -40.6 | 53.7
GATCATGGTATGATC ((((((...)))))) | -36.3 | 48.9
GATCATGTAATGATC ((((((...)))))) | -39.8 | 57.4
GATCATGTCAATGATC ((((((....)))))) | -40 | 56.9
GATCATTAATATGATC ((((((....)))))) | -37.1 | 45.5
GATCATTAGAATGATC ((((((....)))))) | -28.6 | 45.8
GATCATTATATGATC ((((((...)))))) | -40.2 | 48.8
GATCATTCAGATGATC ((((((....)))))) | -36.9 | 46.9
GATCATTCGTATGATC ((((((....)))))) | -33.3 | 48.1
GATCATTCTTATGATC ((((((....)))))) | -40.9 | 48.6
GATCATTGCAATGATC ((((((....)))))) | -44.8 | 52.3
GATCATTGCTATGATC ((((((....)))))) | -36 | 47.8
GATCATTGGGATGATC ((((((....)))))) | -38.8 | 49.5
GATCATTGTATGATC ((((((...)))))) | -30.9 | 49.5
GATCATTTAAATGATC ((((((....)))))) | -46.3 | 48.4
GATCATTTCAATGATC ((((((....)))))) | -42.2 | 52.3
GATCATTTTAATGATC ((((((....)))))) | -53.2 | 53.6
GATCCAAAAATGGATC ((((((....)))))) | -26.4 | 42.9
GATCCAAACCTGGATC ((((((....)))))) | -40.8 | 49.8
GATCCAAACGTGGATC ((((((....)))))) | -37.4 | 49

Sequence | folding enthalpy [1] [kcal/mol] | Tm [2] [°C]
GATCCAAACTGGATC ((((((...)))))) | -43 | 50.4
GATCCAAATCTGGATC ((((((....)))))) | -33.8 | 47.4
GATCCAACACTGGATC ((((((....)))))) | -43 | 48.1
GATCCAACCATGGATC ((((((....)))))) | -35.5 | 50
GATCCAACTCTGGATC ((((((....)))))) | -30.9 | 49.2
GATCCAAGATTGGATC ((((((....)))))) | -40 | 50.3
GATCCAAGTATGGATC ((((((....)))))) | -36.5 | 50.3
GATCCAAGTTTGGATC ((((((....)))))) | -41.1 | 52.1
GATCCAATAATGGATC ((((((....)))))) | -31.1 | 47.5
GATCCAATCTGGATC ((((((...)))))) | -33.1 | 51.8
GATCCACAAGTGGATC ((((((....)))))) | -38.6 | 57.9
GATCCACAATGGATC ((((((...)))))) | -30.7 | 48.3
GATCCACACTGGATC ((((((...)))))) | -33.2 | 50.7
GATCCACAGGTGGATC ((((((....)))))) | -40.9 | 57
GATCCACCCGTGGATC ((((((....)))))) | -40.4 | 57.9
GATCCACCCTGGATC ((((((...)))))) | -33.8 | 51
GATCCACGGTGGATC ((((((...)))))) | -43.6 | 50.6
GATCCACTAATGGATC ((((((....)))))) | -32.7 | 49.8
GATCCACTATTGGATC ((((((....)))))) | -40.9 | 49.8
GATCCACTCATGGATC ((((((....)))))) | -41.5 | 52.5
GATCCACTCCTGGATC ((((((....)))))) | -38.4 | 50.3
GATCCACTTTTGGATC ((((((....)))))) | -34.6 | 50.6
GATCCAGATGTGGATC ((((((....)))))) | -35.4 | 51.1
GATCCAGCAATGGATC ((((((....)))))) | -41.6 | 56.8
